Records with an inconclusive call do not appear. Calls of active or inactive are those of the source.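 How the source made its calls: active means compounds raising caspase signal whose fitted half-maximal concentration lies at or below their highest valid tested dose; inconclusive means flat curve at 30 to 70% activity, or unreliable fit; inactive means the rest.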
tested on: not listed separately; experiment: Caspase-Glo signal, A1-expressing MEWO cells – cell-based, Trichostatin A priming, dry powder, A1 (Bcl2-A1) inhibitor project, dose response (AID 488914); details: MEWO cells TSA-primed, caspase-Glo luminescence, 3 h; at 135 µM (top of the series)
Method in brief: (§1)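 Test system: Human MEWO cells with A1 expression, Trichostatin A primed | Technique: Caspase-Glo luminescence, reagent diluted 1:1 in 50 mM HEPES | Medium: RPMI-1640 plus 10% FBS | Read-out: Caspase activity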

SMILES | caspase activation
Cn1c(=NC(=O)CCl)sc2ccccc21 | -6.3% (inactive)
CCSc1nnc(NC(=O)c2nc(S(=O)(=O)Cc3ccc(F)cc3)ncc2Cl)s1 | -10.5% (inactive)
O=C(CCl)N=c1sccn1Cc1ccccc1Cl | 3.57% (inactive)
Cc1cccc(CS(=O)(=O)c2ncc(Cl)c(C(=O)Nc3nnc(C(C)C)s3)n2)c1 | -9.05% (inactive)
Nc1nc(F)nc2c1ncn2[C@@H]1O[C@H](CO)[C@@H](O)[C@H]1O | -2.16% (inactive)
CCc1nnc(NC(=O)c2nc(S(=O)(=O)Cc3ccccc3)ncc2Cl)s1 | -6.87% (inactive)
COc1cc(/C=C(/C#N)c2nc3ccccc3[nH]2)ccc1OCC(=O)Nc1ccccc1C(C)C | 2.25% (inactive)
Cc1ccc(CS(=O)(=O)c2ncc(Cl)c(C(=O)Nc3nnc(C(C)C)s3)n2)cc1 | -9.39% (inactive)
C=C1[C@@H](C)[C@H]2[C@H](Cc3ccccc3)NC(=O)[C@]23[C@H](OC(C)=O)/C=C/[C@](C)(O)C(=O)[C@@H](C)C/C=C/[C@H]3[C@@H]1O | 5.7% (inactive)

tested on: MEWO cells TSA-primed, caspase-Glo luminescence, 3 h; experiment: as above; details: not given
Method in brief: as §1

SMILES | AC50
CC(C)(C)n1nc(-c2ccc(Cl)cc2)c2c(N)ncnc21 | > 135 µM (inactive)
Cc1ccc(Sc2c([N+](=O)[O-])c(=O)n(C)c3ccccc23)cc1 | 16.8 µM
Cc1c(CCOC(=O)c2ccc(N3CCOCC3)c([N+](=O)[O-])c2)sc[n+]1CC#N | 13.1 µM
COc1cccc(C(=O)C(C#N)=C(SC)SC)c1 | 0.92 µM
C=C1[C@@H](C)[C@H]2[C@H](Cc3ccccc3)NC(=O)[C@]23OC(=O)/C=C\[C@H](O)CCC[C@@H](C)C/C=C/[C@H]3[C@@H]1O | 2.29 µM
O=C(Oc1cccc(/C=N/Nc2nc(Nc3ccccc3)nc(N3CCOCC3)n2)c1)c1ccco1 | 6.87 µM
CCOC(=O)CSC1=N/C(=C/c2ccc(-n3cncn3)cc2)C(=O)N1C(C)=O | 4.12 µM
CC(=O)N[C@H]1[C@H](O[C@H]2CC[C@@]3(C)C(CC[C@]4(C)C3CC=C3[C@@H]5CC(C)(C)CC[C@]5(C(=O)OC5OCC(O)C(O)C5O)C(O)C[C@]34C)C2(C)C)O[C@H](COC2OCC(O)C(OC3OCC(O)C(O)C3O)C2O)[C@@H](O[C@@H]2O[C@@H](C)[C@H](O)[C@@H](O)[C@H]2O[C@@H]2O[C@@H](C)[C@H](O)[C@@H](O)[C@H]2O)[C@@H]1O (stereo not given in full) | 6.81 µM
C/C1=C/C(=O)O[C@@H]2C[C@@H](CC[C@H](C)/C=C\CC1)O[C@@](O)(C1CSC(=O)N1)C2 (stereo not given in full) | 0.632 µM
COc1ccc(N(C(=O)CCl)C(C(=O)NCCc2ccccc2)c2cccs2)cc1Cl (stereo not given) | 10.6 µM
Cc1cc(C(=O)CCl)c(C)n1CCc1ccc(Cl)cc1 | 77.8 µM

From PubChem BioAssay AID488914 (Broad Institute, 2010)
